Bioassay records: PubChem BioAssay, Broad Institute
Only some compounds are listed: those with a hit (about 3.5% of all), similar ones and a draw of the others.
Env fusion inh: inhibitors of HIV-1 Env-driven cell-cell fusion, primary screen, HeLa-JRFL effector, CEM21 target cells, luciferase | inhibition, % at 12.3 µM | 360,000 compounds, 1.1% hits;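 active = mean replicate inhibition score of at least 50 and every replicate individually at or above 50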;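 also: 0% = plate neutral controls and 100% = maraviroc near 300 nM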
Cneo AK release: Cryptococcus neoformans cell lysis inducers, primary screen, AK release luminescence, single concentration | 360,000 compounds, 0.2% hits | C. neoformans lysis, adenylate kinase release luminescence, 4 h; normalised: neutral wells 0, clomiphene wells 100 | lysis activity, % at 15 µM;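 active = mean lysis activity across replicates of at least 80%, whatever share of replicates individually reach that level; inactive = mean lysis activity below 80%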
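Test system: log-phase Cryptococcus neoformans yeast cells. Input: 5 × 10^6 yeast cells/mL. Medium: fresh YPD growth medium. Doses: single dose. Incubation: static 4 h at 37 °C with compound, 1 h detection. Measured by: luminescent adenylate kinase detection reagent. Read-out: signal increase indicating cell lysis. Benchmarks: Clomiphene.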
PGC1a acetyl inh: inhibitors of PGC1a acetylation signal, primary screen, cell-based, U2OS, AlphaScreen, inhibitor mode | AlphaScreen anti-acetyl-lysine; with virally co-expressed GCN5 acetyltransferase | inhibition, % at 15.6 µM | 350,000 compounds, 0.17% hits;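 active = every replicate shows inhibition of at least 40%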;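 also: 0% = neutral control wells and 100% = positive control wells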
FGF22 binding: binders of human FGF22 protein, primary screen, FGF22 synaptogenesis inhibitor project, biophysical, thermal shift, single point. activity (Tm shift, normalised), % at 9.99 µM. recombinant FGF22 thermal shift, SYPRO orange fluorescence; percent of sucrose octasulfate shift, DMSO zero. 340,000 compounds, 1.5% hits. Fibroblast growth factor 22 (Homo sapiens), Q9HCT0;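 active = mean Tm shift, scaled 0 neutral to 100 positive control, at about 1.3% or above, every replicate too, limit read from the data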
ERAP1 HTS inh: human ERAP1 aminopeptidase inhibitors, primary screen, biochemical, single point, plate reader. 340,000 compounds, 0.15% hits. inhibition, % at 10.7 µM. recombinant ERAP1, Leu-AMC fluorescence, 60 min. AID 652197, 2013. Endoplasmic reticulum aminopeptidase 1 (Homo sapiens), Q9NZ08;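 active = mean replicate inhibition of at least 30%, or all replicates individually reaching that 30% level; inactive = mean below 30% and not every replicate reaching it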;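 also: 0% = neutral control wells and 100% = L-leucinethiol positive control wells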
Ecoli rRNA inh: reduced GFP signal of wild-type E. coli, primary screen, bacterial rRNA inhibitor project, GFP/RFP fluorescence, OD600, single point. E. coli WT GFP vs humanized-ribosome RFP mutants, 24 h; active compounds read low; DMSO median 0, no signal -100. GFP signal change (wild-type ribosome), % (test concentration not listed). 350,000 compounds, 1.6% hits. AID 720706, 2013;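 active = significant combined selectivity score with lowered wild-type GFP, culture density cut under 30%, mutant RFP and density less affected; inactive = any of these conditions unmet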
Active calls of the source: *; ? = inconclusive; / = no result given; [ ] = dose if it differs, or a comment.

SMILES	Env fusion inh	Cneo AK release	PGC1a acetyl inh	FGF22 binding	ERAP1 HTS inh	Ecoli rRNA inh
CC1(Cc2cccc(F)c2)C(=O)Nc2ccc(-c3cccnc3)cc21 (stereo unspecified)	51.0	-0.1	21.2	-0.3	0.0	-52.5
O=C(NC(=S)N1CCN(c2nc(-c3ccccc3)cs2)CC1)c1cncc(Br)c1	24.5	24.0	-0.7	43.3*	4.6	-33.6
Cc1ccc(Cn2nnnc2CN2CCC(c3nc4ccc(Cl)cc4[nH]3)CC2)cc1	75.2*	-3.6	2.2	/	/	/
O=[N+]([O-])c1cnccc1Nc1cccc(F)c1	0.7	0.8	/	/	/	/
C[C@H]1CN([C@@H](C)CO)C(=O)CCCn2nncc2CO[C@H]1CN(C)C(=O)Nc1ccc(N2CCCCC2)cc1	-3.7	0.9	-8.4	-0.6	-0.7	4.5
C#CCN(C(=O)c1ccc(OC2CCN(C(=O)CCOC)CC2)cc1)C1CCCCC1	6.1	102.7*	19.6	-0.2	0.1	-18.1
CN(c1ccccc1)c1nc(N)c([N+](=O)[O-])c(N2CCCC2)n1	-28.6	-0.3	-2.4	0.1	3.7	-26.7*
O=c1c([N+](=O)[O-])c(N2CCOCC2)c2ccccc2n1Cc1ccccc1	2.8	/	/	0.2	1.8	-18.2
CC(=O)c1cccc(-c2ccc3c(c2)C(C)(Cc2ccccc2C#N)C(=O)N3)c1 (stereo unspecified)	-20.4	-0.2	/	-0.5	-0.6	-16.4
Oc1ccc(/C=N/Nc2cc(N3CCOCC3)nc(N3CCOCC3)n2)cc1O	0.4	/	/	-0.3	0.4	-25.2*
O=C(CCc1nc2ccccc2c(=O)[nH]1)Nc1nc(-c2cccs2)cs1	-13.3	/	/	-0.2	2.4	-1.3
CC(=O)NNC(=O)CSc1nnc(-c2ccccc2)c(-c2ccccc2)n1	1.8	92.5*	13.9	-0.1	1.1	10.0
CCOC(=O)/C=C/C(=O)Nc1ccccc1C(=O)NC1CCCCC1	26.3	-0.2	/	0.0	4.8	0.3
COc1ccc(C(=O)OCC(=O)N(Cc2ccccc2)Cc2ccccc2)c(O)c1	5.0	-1.5	-9.5	43.1*	-0.1	-9.2
C[C@H](CO)N1C[C@H](C)[C@H](CN(C)C(=O)c2ccncc2)Oc2cc(C#CC3CC3)ccc2S1(=O)=O	0.6[16.7 µM]	-12.6	-3.2	-0.4	-9.2	-0.6
Cc1cc(NC(=O)CS(=O)c2cn(Cc3cccc(Cl)c3)c3ccccc23)no1 (stereo unspecified)	28.2	-0.7	/	-0.4	1.2	-19.7
CCN(CC)C(=O)C(=O)c1cn(CC(=O)NCC2CCCO2)c2ccccc12 (stereo unspecified)	0.0	/	/	43.9*	2.3	17.9
CC1CCN(Cc2cc(=O)oc3ccc4ccccc4c23)CC1	20.1	/	/	0.0	5.3	-22.6*
COc1cc(NC(=O)COn2nnc3ccc(S(C)(=O)=O)cc32)cc(OC)c1	6.4	-7.3	-15.6	43.1*	3.8	-17.9
COc1ccc(Br)c(-c2nnc(CS(=O)(=O)c3ccccc3)o2)c1	-20.1	0.7	5.4	0.0	2.1	-4.6
CC(=O)Nc1ccc(-c2csc(Nc3cc(C)ccn3)n2)cc1	-23.7	-1.0	7.3	0.3	-2.7	-47.8*
Cc1cc(CN(C)C(=O)CC2C(=O)NCCN2Cc2c(F)cccc2Cl)n[nH]1 (stereo unspecified)	64.7*	/	/	0.2	-3.6	10.0
O=C(CNC(=S)N(Cc1ccc(F)cc1)C1CCCCC1)NCC1CCCO1 (stereo unspecified)	-11.6	/	0.4	-0.1	2.6	4.2
COc1ccc(-c2nn(-c3ccccc3)cc2/C=C(\CC(=O)O)c2nc3ccccc3s2)cc1OC	1.6	-4.1	/	0.8	-4.9	-24.9
Brc1ccc(-n2cnc(-c3ccccc3)c2)cc1	-177.9	-4.5	5.1	0.0	-0.4	-14.6*
SMILES	Env fusion inh	Cneo AK release	PGC1a acetyl inh	FGF22 binding	ERAP1 HTS inh	Ecoli rRNA inh
O=c1c2c(nc3c(-c4cccc5ccccc45)c[nH]n13)CCC2	/	1.1	/	/	/	/
Cc1[nH]c(=O)c(C#N)c(C)c1CCC(=O)NCc1ccc(Cl)cc1	2.4	0.8	-5.7	0.0	2.5	15.1
CCOC(=O)Cn1c(=O)oc2cc(S(=O)(=O)N(C)c3cccc(C)c3)ccc21	2.7	/	-4.9	0.2	-0.3	-22.2*
O=C(Nc1ccc(Cl)cn1)c1ccccc1[N+](=O)[O-]	-71.6	1.7	-6.2	43.1*	-5.3	-5.4
CC(=O)N1c2ccc(S(=O)(=O)N3CCCC3C(=O)Nc3cccc(F)c3)cc2CC1C (stereo unspecified)	1.7	4.0	6.8	0.7	1.2	-4.2
COc1cc(-c2cc(-c3ccc(F)cc3)nc(N)c2C#N)ccc1O	-5.1	/	/	43.1*	5.1	-0.1
CCCNC(=O)N1C[C@@H]2[C@H](c3ccccc31)[C@@H](CO)N2Cc1ccc(OC)cc1	/	-0.8	-7.5	-1.1	-1.8	-1.1
CN(CC(=O)NC1CCN(Cc2ccccc2)CC1)S(=O)(=O)c1ccc2c(c1)c(=O)n(C)c(=O)n2C	-20.3	/	/	43.2*	0.7	20.2
CCn1ncc(Br)c1C(=O)Nc1cc(C(=O)OC)ccc1C(=O)OC	/	/	-5.6	/	/	/
O=C(COC(=O)c1ccccc1NC(=O)c1ccco1)NC1CC1	4.0	/	/	0.0	0.0	6.5
CN(C)C(=O)[C@H]1[C@H](CO)[C@H]2Cn3c(ccc(C4=CCCC4)c3=O)[C@@H]1N2CC1CCCCC1	/	2.4	/	0.0	-2.1	0.5
OCCN1CCN(c2ncnc3c2ncn3[C@H]2CN(Cc3ccc(-c4ccccc4)cc3)C[C@@H](CO)O2)CC1	-28.1	-0.2	4.1	0.2	-0.4	-16.9
COc1ccc(-c2ccccc2[C@H]2[C@@H](CO)N(C(=O)NC3CCCC3)[C@H]2C#N)cc1	/	/	/	/	-4.8	-4.9
N#CC1=C(SCC(=O)Nc2nccs2)NC(=O)CC1c1ccccc1 (stereo unspecified)	/	-1.8	7.8	-0.1	0.3	-28.1*
CCOc1ccc(OCc2ccc(C(=O)N/N=C(\C)c3ccccn3)cc2)cc1	17.9	/	3.6	43.1*	-3.6	8.4
O=C(O)C1C2CCC1C(O)C2 (stereo unspecified)	?	/	/	43.3*	-1.8	9.1
CCOC(=O)c1ccc(NC2c3ncccc3C(=O)N2Cc2ccc(F)cc2)cc1 (stereo unspecified)	93.3*	0.8	-22.4	/	/	/
CS(=O)(=O)n1nc(-c2cccnc2)nc1NCc1ccccc1	8.5	/	/	0.1	/	4.5
CCn1c(=O)cc(OCC(=O)Nc2ccc3c(c2)OCCO3)c2ccccc21	-2.3	-2.8	3.5	/	/	/
CCCCn1c(SCc2nnc(-c3ccccc3)o2)nc2c1c(=O)n(C)c(=O)n2C	?	6.2	1.9	/	/	/
O=C(c1ccc(Cl)c(Cl)c1)N1CCC(=O)N(C(COCc2cccc(C(F)(F)F)c2)Cc2ccccc2)CC1 (stereo unspecified)	79.8*	2.5	/	0.0	-1.9	4.2
Cc1ccc(N(Cc2cc(=O)[nH]c3ccccc23)C(=O)CCl)c(C)c1	55.4*	/	/	-0.1	-3.9	2.9
CN(CC(=O)O)Cc1oc(CO)cc(=O)c1O	-6.1	/	-2.0	43.6*	-0.1	3.1
